The nature of data set [1]: Toxicity against CEM cells. The data set is classed as cell-based. The note with it: human, CEM (CCRF-CEM) cells; read-out: TC50 (the source's name).
Data set [2] relates to Human immunodeficiency virus 1. The data set can be described thus: Antiviral activity against HIV1 infected CEM cells. The conditions noted are these: Human immunodeficiency virus 1, CCRF-CEM. The data set is classed as functional, organism-based. The gist of the method:
(§1)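 Cell-based assay in HIV-1-infected CEM cells, read out as protection from virus-induced cell killing.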

Data set [3] has as its target Human immunodeficiency virus type 1 reverse transcriptase (Human immunodeficiency virus 1, UniProt Q72547). The data set can be described thus: Inhibition of HIV1 NL4-3 reverse transcriptase.
Data set [4] relates to Human immunodeficiency virus 1. The data set can be described thus: Antiviral activity against wild type HIV1 NL4-3 by cytopathic cell killing assay. In kind it is functional, organism-based. The conditions noted are these: Human immunodeficiency virus 1, NL4-3. The gist of the method: as §1
(In general: Protection from cytopathic effect is a common read-out in antiviral testing.)

The test system of data set [5] is Human immunodeficiency virus 1. The data set can be described thus: Antiviral activity against HIV1 with RT L100I mutation by cytopathic cell killing assay. The data set is classed as functional, organism-based.
The test system of data set [6] is Human immunodeficiency virus 1. The data set can be described thus: Antiviral activity against HIV1 with RT K101E mutation by cytopathic cell killing assay. The data set is classed as functional, organism-based.
The subject of data set [7] is Human immunodeficiency virus 1. The data set can be described thus: Antiviral activity against HIV1 with RT K103N mutation by cytopathic cell killing assay. In kind it is functional, organism-based.
Data set [8] concerns Human immunodeficiency virus 1. The data set can be described thus: Antiviral activity against HIV1 with RT V108I mutation by cytopathic cell killing assay. In kind it is functional, organism-based.
Data set [9] relates to Human immunodeficiency virus 1. The data set can be described thus: Antiviral activity against HIV1 with RT Y181C mutation by cytopathic cell killing assay. In kind it is functional, organism-based.
The test system of data set [10] is Human immunodeficiency virus 1. The data set can be described thus: Antiviral activity against HIV1 with RT Y188C mutation by cytopathic cell killing assay. The data set is classed as functional, organism-based.
Data set [11] has as its system Human immunodeficiency virus 1. The data set can be described thus: Antiviral activity against HIV1 with RT V106A mutation by cytopathic cell killing assay. The data set is classed as functional, organism-based.

Molecules are shown by their SMILES.

On to `CC(=O)N(C)c1cccc2c1nc(-c1c(F)cccc1F)n2Cc1c(F)cccc1F`, for which the CC50 in data set [1] is above 100000 nM. The EC50 in data set [2] is 20 nM; in [4], 40 nM; in [5], 1660 nM; in data set [6] it was 640 nM; in [7] it was above 10000 nM; in data set [8], above 10000 nM. Further, the EC50 in [9] amounted to 400 nM; in data set [10] it was 540 nM; in data set [11], 50 nM. The same molecule showed an IC50 in data set [3] of 320 nM.

The EC50 is the midpoint of the concentration-response curve. A low value points to a more potent agent. By IC50 is commonly meant the concentration at which inhibition is half-maximal. Read a high IC50 as weaker potency in that assay.
